Source: PubChem (Broad Institute)
Compounds with a hit are over-represented: about 3.8% of the library has one in this group of screens.
Xi reactivation: reactivates the inactive X chromosome in mouse fibroblasts | XiGFP mouse fibroblasts, % GFP-positive cells imaging, 3 d; cells co-treated with 5-aza-dC sensitizer; scaled so ellipticine positive control = 100% | activation, % at 7.58 µM | 360,000 compounds, 0.055% hits;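 active means mean normalized replicate activation at least 10% and every replicate at or above 10%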;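 further: 0% = median of on-plate neutral control wells and 100% = ellipticine 6 µM median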
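System: XiGFP fibroblasts, SV40-immortalized. Medium: DMEM plus 5-aza-dC sensitizer. Doses: single point. Timing: 3 d treatment, 15 min room-temperature fixation. Control set: ellipticine 6 µM.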
DENV2 CPE: DENV2-induced cell death inhibition | DENV2-infected cells, cytopathic effect rescue, plate reader | CPE inhibition, % at 9.99 µM | 350,000 compounds, 1.7% hits | AID 651640; in the data active means CPE inhibition above about 20%, passing the limit was not always enough; tested in BHK-21 cells;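 further: 0% = median of neutral control wells and 100% = median of positive control wells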
FN deposit inh: fibronectin deposition inhibition; AH1F fibroblasts, Alexa488-fibronectin deposition fluorescence, overnight; inhibition, % at 12.6 µM; 350,000 compounds, 0.086% hits; AID 743247;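 active means mean inhibition across replicates of 30% or more, regardless of how many single replicates reach that level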;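 further: positive control wells lacked labelled fibronectin entirely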
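Material: AH1F fibroblast monolayer depositing Alexa488-labelled fibronectin into matrix / Amount: 10000 AH1F cells per well / Signal: fluorescence 485/525 nm / Medium: DMEM, 2% serum / Compound: single dose, pinned / Incubation: 1 h cell adhesion before compound, then overnight fibronectin incubation / Reagent: Alexa488-FN, 24 nM final / Read-out: inhibition of fibronectin deposition signal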
ARNT TACC3 PPI: ARNT/TACC3 interaction disruption | 390,000 compounds, 0.66% hits | AID 623870 | Q9Y6A5 | inhibition, % at 9.99 µM | AlphaScreen His-ARNT PAS-B/GST-TACC3 binding, luminescence; TACC3 fragment carries E629A point mutation;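 active means mean inhibition of replicates at least 50% and at least half of replicates each reaching 50%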;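 further: 0% = complete ARNT plus TACC3 wells and 100% = ARNT alone without TACC3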
FGF22 binding: FGF22 (human) thermal shift binding; Q9HCT0; 340,000 compounds, 1.5% hits; activity (Tm shift, normalised), % at 9.99 µM; recombinant FGF22 thermal shift, SYPRO orange fluorescence; percent of sucrose octasulfate shift, DMSO zero;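 active means mean Tm shift, scaled 0 neutral to 100 positive control, at about 1.3% or above, every replicate too, limit read from the data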
Target sequence (Q9HCT0 whole entry, looked up): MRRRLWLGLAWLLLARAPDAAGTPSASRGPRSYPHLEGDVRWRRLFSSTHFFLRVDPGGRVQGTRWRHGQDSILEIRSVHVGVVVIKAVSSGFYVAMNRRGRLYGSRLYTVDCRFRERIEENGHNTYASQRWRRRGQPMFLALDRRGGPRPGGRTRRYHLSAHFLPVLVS
SIRT5 inh: blocks human SIRT5 desuccinylation of peptide; Purified SirT5, succinyl-peptide AMC, trypsin-coupled fluorescence; inhibition, % at 15 µM; 330,000 compounds, 1.1% hits; AID 652115; in the data active means inhibition above about 15%
Target sequence (Q9NXA8 whole entry, looked up): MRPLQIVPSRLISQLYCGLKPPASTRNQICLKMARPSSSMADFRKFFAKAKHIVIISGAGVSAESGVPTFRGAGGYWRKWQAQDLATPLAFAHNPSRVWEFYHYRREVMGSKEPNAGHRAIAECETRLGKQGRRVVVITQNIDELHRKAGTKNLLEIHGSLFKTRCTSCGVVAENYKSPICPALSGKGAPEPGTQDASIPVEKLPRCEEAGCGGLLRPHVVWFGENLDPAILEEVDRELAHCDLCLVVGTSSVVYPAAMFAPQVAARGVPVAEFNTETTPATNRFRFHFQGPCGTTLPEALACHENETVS
* = called active by the depositor.

Results for CCc1nc2ccc(C(=O)N(CC)CCN(C)C)cn2c1N(CC)C(=O)NCCc1ccccc1 ?
Xi reactivation: 0.1; DENV2 CPE: -10.7; FN deposit inh: -2.8; FGF22 binding: -0.1; SIRT5 inh: 28.6*

Results for COc1ccccc1N1CCN(C(C)C(=O)N2CC(C)OC(C)C2)CC1 (configuration not stated) ?
Xi reactivation: 0.2; DENV2 CPE: -1.4; ARNT TACC3 PPI: -4.0; FGF22 binding: 0.1; SIRT5 inh: 19.8*

How did CCC(=O)N1CC2(CN(C(=O)CN3CCOCC3)C2)c2c([nH]c3cc(OC)ccc23)[C@H]1CO do in these assays?
Xi reactivation: 0.3; DENV2 CPE: 17.7; FGF22 binding: 0.0; SIRT5 inh: 8.0

How did C[C@@H]1CCCCO[C@H](CN(C)S(=O)(=O)c2cccs2)[C@@H](C)CN([C@@H](C)CO)C(=O)c2cc(NS(C)(=O)=O)ccc2O1 do in these assays?
Xi reactivation: -0.1; DENV2 CPE: -2.8; ARNT TACC3 PPI: active; FGF22 binding: 0.9; SIRT5 inh: -2.2

What do the screens show for `CCS(=O)(=O)Nc1ccc2c(c1)C(=O)N(C)C[C@H](OC)[C@H](C)CN(C(C)=O)[C@H](C)CO2`?
Xi reactivation: 0.0; DENV2 CPE: 23.7*; FN deposit inh: 11.4; ARNT TACC3 PPI: -5.8; FGF22 binding: -0.3; SIRT5 inh: -0.5

Results for O=C(Nc1ccccc1F)N1C[C@H]2[C@@H](c3ccccc31)[C@@H](CO)N2C(=O)Cc1ccccc1 ?
Xi reactivation: 0.1; DENV2 CPE: inconclusive; ARNT TACC3 PPI: -3.9; FGF22 binding: -0.2; SIRT5 inh: 0.2

How did COc1ccc2c3c([nH]c2c1)[C@H](CO)N(Cc1nccs1)CC31CCN(C(=O)C2CCOCC2)CC1 do in these assays?
Xi reactivation: 0.0; DENV2 CPE: -0.7; FGF22 binding: 0.2; SIRT5 inh: -2.2

How did C[C@@H]1CCCCO[C@H](CN(C)C(=O)Cc2ccccc2)[C@@H](C)CN([C@@H](C)CO)C(=O)c2cc(NC(=O)Nc3ccc(F)cc3)ccc2O1 do in these assays?
Xi reactivation: -0.4; DENV2 CPE: 16.1; ARNT TACC3 PPI: -2.7; FGF22 binding: -0.7; SIRT5 inh: 2.3

How did C[C@H](CO)N1C[C@H](C)[C@H](CN(C)S(C)(=O)=O)Oc2ccc(NC(=O)NC3CCCCC3)cc2CC1=O do in these assays?
Xi reactivation: 0.2; DENV2 CPE: -3.2; ARNT TACC3 PPI: 8.4; FGF22 binding: -0.3; SIRT5 inh: 5.9

How did Cc1noc(C)c1S(=O)(=O)Nc1ccc2c(c1)C(=O)N([C@H](C)CO)C[C@H](C)[C@H](CN(C)Cc1ccc(Cl)c(Cl)c1)OCCCC[C@@H](C)O2 do in these assays?
Xi reactivation: 0.1; DENV2 CPE: 0.2; ARNT TACC3 PPI: -7.2; FGF22 binding: -1.0; SIRT5 inh: 9.2

How did Cc1ccccc1C(=O)Nc1cccc(C(=O)N/N=C/c2cc(Cl)cc([N+](=O)[O-])c2O)c1 do in these assays?
Xi reactivation: 0.0; DENV2 CPE: -0.2; FN deposit inh: 7.4; ARNT TACC3 PPI: 51.7*; FGF22 binding: 0.2; SIRT5 inh: 3.9

What do the screens show for `C/C=C/c1ccc([C@H]2[C@H](CO)N3C(=O)CN(Cc4ccc(C)cc4)C[C@@H]23)cc1`?
Xi reactivation: 0.6; DENV2 CPE: -3.0; SIRT5 inh: -0.5

Results for CC(=O)C1=C(O)C(=O)N(CCCn2ccnc2)C1c1ccc(Br)cc1 (configuration not stated) ?
Xi reactivation: 0.0; DENV2 CPE: -1.3; FN deposit inh: -0.5; ARNT TACC3 PPI: 3.0; FGF22 binding: 43.0*; SIRT5 inh: 2.6
